This is an account of results in ChEMBL document CHEMBL2384901, “Synthesis and biology of oligoethylene glycol linked naphthoxylosides” (Bioorg Med Chem, 2013).

Data set [1] deals with HCC70. The experiment in a line: Cytotoxicity against human HCC70 cells assessed as growth inhibition after 96 hrs by crystal violet staining assay. In kind it is functional. The conditions noted are these: HCC70, 96 h, read-out: ED50 (the source's name). The essentials: (§1)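 Cells plated at 5000/well in MEM Earle's or RPMI-1640 with 10% FBS. After 24 h, medium changed to Ham's F-12 with insulin (10 µg/mL), transferrin (25 µg/mL), 1% L-glutamine, 10 ng/mL EGF and xylosides at 5–500 µM, for 96 h. Cells fixed in 0.25% glutaraldehyde and stained with 0.1% crystal violet. Lysed in 1% Triton X-100; A595 read. ED50 reported.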

Data set [2] is described as follows: Cytotoxicity against human CCD-1095SK cells assessed as growth inhibition after 96 hrs by crystal violet staining assay. In kind it is cell-based. To be noted: read-out: ED50. The essentials:
as §1

Data set [3] can be described thus: Induction of glycosaminoglycan synthesis in human CCD-1095SK cells assessed as [35S]sulfate incorporation at 100 uM after 24 hrs by bata counting analysis relative to untreated control.
The nature of data set [4]: Induction of heparan sulphate synthesis in human CCD-1095SK cells assessed as proportion of heparan sulphate of total GAGs. In kind it is functional. More on the design: concentration or dose not given beside the values. In a few lines: (§2)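 Xyloside-primed [35S]sulfate material was pooled from Superose 6 fractions, 35–51 for HCC70 and 34–51 for CCD-1095Sk. HS was cleaved by deaminative HNO2 at pH 1.5, then the digest was re-separated by gel permeation. Radioactivity was measured by β-counting.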

Data set [5] deals with HCC70. Description: Induction of heparan sulphate synthesis in human HCC70 cells assessed as proportion of heparan sulphate of total GAGs. More on the design: concentration or dose not given beside the values. In kind it is functional. The essentials: as §2
In data set [6] the test system is HCC70. The experiment in a line: Induction of glycosaminoglycan synthesis in human HCC70 cells assessed as [35S]sulfate incorporation at 100 uM after 24 hrs by bata counting analysis relative to untreated control.

With `O[C@@H]1[C@@H](O)[C@H](Oc2ccc3ccccc3c2)OC[C@H]1O`, the EC50 in the data set with HCC70 [1] is 243 µM. The GI50 at 96 h in data set [2] came out at 152 µM. In addition, the entries for the “fold change (FC)” value (in data set [3]; with HCC70 [6]) were 24 and 16, respectively. Besides, the Activity in data set [4] is reported as 3%; with HCC70 [5], 9%.

As for `Oc1ccc2cc(O[C@@H]3OC[C@@H](O)[C@H](O)[C@H]3O)ccc2c1`, in the data set with HCC70 [1], the EC50 was found to be 7 µM. For the same compound, the GI50 at 96 h in data set [2] turned out to be 258 µM. Also, the “fold change (FC)” value stood at 74 in data set [3] and 37 in the data set on HCC70 [6]. Moreover, the values for the Activity (in data set [4]; in the data set on HCC70 [5]) were 6% and 28%, respectively.

With `O[C@@H]1[C@@H](O)[C@H](OCc2ccc3ccccc3c2)OC[C@H]1O`, the EC50 in the data set with HCC70 [1] is 267 µM. For the same compound, the GI50 at 96 h in data set [2] was 298 µM. In addition, the “fold change (FC)” value in data set [3] was found to be 55; in the data set on HCC70 [6] it was 31. For the same compound, the Activity in data set [4] is listed as 7%; in the data set with HCC70 [5], 14%.

Turning to `O[C@@H]1[C@@H](O)[C@H](OCCOc2ccc3ccccc3c2)OC[C@H]1O`, the EC50 in the data set with HCC70 [1] came out at 221 µM. For the same compound, the GI50 at 96 h in data set [2] came out at 140 µM. Also, the entries for the “fold change (FC)” value (in data set [3]; in the data set on HCC70 [6]) were 79 and 26, respectively. Besides, the results for the Activity (in data set [4]; in the data set on HCC70 [5]) were 3% and 9%, respectively.

As to `O[C@@H]1[C@@H](O)[C@H](OCCOCCOc2ccc3ccccc3c2)OC[C@H]1O`, the EC50 with HCC70 [1] worked out at 129 µM. Moreover, the GI50 at 96 h in data set [2] is 150 µM. For the same compound, the entries for the “fold change (FC)” value (in data set [3]; in the data set with HCC70 [6]) were 80 and 29, respectively. Further, the Activity in data set [4] was 2%; with HCC70 [5], 5%.

With `O[C@@H]1[C@@H](O)[C@H](OCCOCCOCCOc2ccc3ccccc3c2)OC[C@H]1O`, the EC50 with HCC70 [1] came to 87 µM. Besides, the GI50 at 96 h in data set [2] amounted to 70 µM. For the same compound, the “fold change (FC)” value in data set [3] is listed as 74; with HCC70 [6], 21. Besides, the Activity in data set [4] amounted to 20%; in the data set with HCC70 [5], 15%.

With `Oc1ccc2cc(CO[C@@H]3OC[C@@H](O)[C@H](O)[C@H]3O)ccc2c1`, the EC50 with HCC70 [1] was determined as 282 µM. Further, in data set [2], the GI50 at 96 h came out at 223 µM. Moreover, the results for the “fold change (FC)” value (in data set [3]; in the data set on HCC70 [6]) were 98 and 42, respectively. For the same compound, the Activity in data set [4] was 7%; with HCC70 [5], 14%.

Turning to `Oc1ccc2cc(OCCO[C@@H]3OC[C@@H](O)[C@H](O)[C@H]3O)ccc2c1`, in the data set on HCC70 [1], the EC50 stood at 178 µM. Moreover, the GI50 at 96 h in data set [2] was determined as 280 µM. In addition, the “fold change (FC)” value came to 90 in data set [3] and 29 in the data set with HCC70 [6]. In addition, the Activity in data set [4] came to 26%; in the data set on HCC70 [5], 34%.
